# “Also recorded” adds a separate entry of the source. Like-named read-outs stand apart in the source and are kept apart here.
# Key:
# [1] = cited from earlier work
# Safety assessment = assay type: in vivo, human (healthy adult subjects)
# [2] = Part 3: effect of CYP1A2 inhibitor fluvoxamine on avadomide PK; assay type: in vivo, human (healthy adult subjects); settings: for Tmax / Vd/F / half-life / AUC(0-inf) / AUC(0-t) / Cmax: human, plasma; for AUC(0-inf): AUC0-inf; for AUC(0-inf) / AUC(0-t) / Cmax: Geometric LS Means; for AUC(0-t): AUC0-t
# How it was run: (§1)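 Open-label, nonrandomized, single-sequence crossover in healthy adults, each subject serving as own control. Plasma for test compound was taken predose and at 0.5, 1, 2, 3, 4, 6, 8, 12, 24, 48 and 72 h postdose and assayed by validated LC-MS/MS (LLOQ 1 ng/mL; range 1–400 ng/mL). Parameters came from noncompartmental analysis, including apparent volume. The ANOVA used ln AUC0-t, AUC0-inf and Cmax, with treatment fixed and subject random. Combination/alone geometric mean ratios are given with 90% CI.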
# [3] = Part 2: effect of CYP3A inhibitor itraconazole on avadomide PK; assay type: in vivo, human (healthy adult subjects); settings: for Tmax / Vd/F / half-life / AUC(0-inf) / AUC(0-t) / Cmax: human, plasma
# How it was run: as §1
# [4] = across the 0.5- to 3.5-mg dose range; cited from earlier work
# CYP3A4/5 and CYP1A2 = settings: human liver microsomes; ref data on file; cited from earlier work
# [5] = Part 4: effect of CYP3A4 inducer rifampin on avadomide PK; assay type: in vivo, human (healthy adult subjects); settings: for Tmax / Vd/F / half-life / AUC(0-inf) / AUC(0-t) / Cmax: human, plasma; for AUC(0-inf): AUC0-inf; for AUC(0-inf) / AUC(0-t) / Cmax: Geometric LS Means; for AUC(0-t): AUC0-t
# How it was run: as §1
# [6] = cited from earlier work; remark: listed apart in the source
# [7] = with the CYP1A2 inhibitor fluvoxamine; cited from earlier work
# [8] = cited from earlier work; remark: listed apart in the source
# CYP1A2 = settings: healthy subjects; cited from earlier work
# [9] = Part 2, following avadomide alone
# [10] = Part 2, following avadomide plus itraconazole
# [11] = Part 3, following avadomide alone
# [12] = Part 3, following avadomide plus fluvoxamine
# [13] = Part 4, following avadomide plus rifampin
# [14] = avadomide + fluvoxamine/avadomide
# [15] = fluvoxamine coadministration versus alone
# [16] = oral, 3 mg, avadomide alone, Part 3, N 18, ANOVA
# [17] = oral, avadomide + fluvoxamine, N 18, ANOVA
# [18] = avadomide + itraconazole/avadomide
# [19] = avadomide + rifampin /avadomide
# [20] = oral, 3 mg, avadomide alone, Part 4, N 19, ANOVA
# [21] = oral, avadomide + rifampin, N 18, ANOVA
# [22] = Part 3, following fluvoxamine alone
# [23] = with the CYP3A4 inducer carbamazepine
# [24] = with the CYP3A inhibitor ketoconazole
# [25] = Part 4, following rifampin alone
structure (smiles),measurement,setting,value
Cc1nc2cccc(N)c2c(=O)n1C1CCC(=O)NC1=O (centres unmarked) [Avadomide],plasma avadomide t½ (without CYP inhibition),[1]; healthy subjects,~8 h
same,Tmax,"[1]; single oral dose 3 to 15 mg, healthy adult subjects",approximately 1 hour
same,tolerability,"[1]; single oral doses of up to 15 mg, healthy subjects",well tolerated
same,number of TEAEs reported,Safety assessment; [9],2 TEAEs
same,subjects reporting TEAEs,Safety assessment; [9],10.5%
same,number of TEAEs reported,Safety assessment; [10],2 TEAEs
same,subjects reporting TEAEs,Safety assessment; [10],10.5%
same,"moderate TEAE of vomiting, considered related to the IP",Safety assessment; [11],1 subject
same,number of TEAEs reported,Safety assessment; [11],7 TEAEs
same,subjects reporting TEAEs,Safety assessment; [11],15.8%
same,number of TEAEs reported,Safety assessment; [12],9 TEAEs
same,subjects reporting TEAEs,Safety assessment; [12],38.9%
same,subjects reporting TEAEs,"Safety assessment; Part 4, after avadomide alone",No subjects reported TEAEs
same,number of TEAEs reported,Safety assessment; [13],1 TEAE
same,subjects reporting TEAEs,Safety assessment; [13],5.6%
same,tolerability,"Safety assessment; single oral dose of 3 mg alone or coadministered with fluvoxamine, itraconazole, or rifampin",well tolerated
same,geometric mean ratio of AUC0-t to AUC0-inf,"[2]; avadomide 3 mg alone and with fluvoxamine, 72-hour sampling",greater than 90%
same,"AUC0-inf, Ratio of Geometric LS Means",[2]; [14],154.81%
same,"AUC0-t, Ratio of Geometric LS Means",[2]; [14],160.35%
same,"Cmax, Ratio of Geometric LS Means",[2]; [14],107.59%
same,decrease of apparent clearance,[2]; [15],34%
same,prolongation of avadomide t½,[2]; [15],50%
same,Tmax,[2]; oral,0.79 h
same,Vd/F,[2]; oral,54.3 L
same,half-life,[2]; oral,13.7 h
same,AUC(0-inf),[2]; [16],709 ng·h/mL
same,AUC(0-t),[2]; [16],667 ng·h/mL
same,Cmax,"[2]; oral, 3 mg, avadomide alone, Part 3, N 19, ANOVA",70.2 ng/mL
same,AUC(0-inf),[2]; [17],1100 ng·h/mL
same,AUC(0-t),[2]; [17],1070 ng·h/mL
same,Cmax,[2]; [17],75.6 ng/mL
same,Tmax,"[2]; po, 3 mg",0.5 h
same,Vd/F,"[2]; po, 3 mg",55.2 L
same,half-life,"[2]; po, 3 mg",9.16 h
same,geometric mean ratio of AUC0-t to AUC0-inf,"[3]; avadomide 3 mg alone and with itraconazole, 72-hour sampling",greater than 90%
same,"AUC0-t, Ratio of Geometric LS Means",[3]; [18],100.54%
same,"Cmax, Ratio of Geometric LS Means",[3]; [18],~93.64%
same,Tmax,[3]; oral,1 h
same,Vd/F,[3]; oral,53.8 L
same,half-life,[3]; oral,8.79 h
same,AUC(0-inf),"[3]; oral, 3 mg",708 ng·h/mL
same,AUC(0-t),"[3]; oral, 3 mg",675 ng·h/mL
same,Cmax,"[3]; oral, 3 mg",70.8 ng/mL
same,AUC(0-inf),"[3]; po, 3 mg",708 ng·h/mL
same,AUC(0-t),"[3]; po, 3 mg",675 ng·h/mL
same,Cmax,"[3]; po, 3 mg",70.8 ng/mL
same,Tmax,"[3]; po, 3 mg",1 h
same,Vd/F,"[3]; po, 3 mg",54.7 L
same,half-life,"[3]; po, 3 mg",8.94 h
same,plasma exposure versus dose,[4],increased in a dose‐dependent manner
same,enzymes involved in oxidative metabolism,CYP3A4/5 and CYP1A2,major enzymes involved in the oxidative metabolism; also recorded: major isozymes involved in oxidative metabolism; also recorded: metabolized mainly by CYP3A and CYP1A2 in vitro
same,geometric mean ratio of AUC0-t to AUC0-inf,"[5]; avadomide 3 mg alone and with rifampin, 72-hour sampling",greater than 90%
same,"AUC0-inf, Ratio of Geometric LS Means",[5]; [19],62.83%
same,"AUC0-t, Ratio of Geometric LS Means",[5]; [19],62.34%
same,"Cmax, Ratio of Geometric LS Means",[5]; [19],88.17%
same,Tmax,[5]; oral,0.53 h
same,Vd/F,[5]; oral,57.3 L
same,half-life,[5]; oral,6.08 h
same,AUC(0-inf),[5]; [20],733 ng·h/mL
same,AUC(0-t),[5]; [20],687 ng·h/mL
same,Cmax,[5]; [20],74.8 ng/mL
same,AUC(0-inf),[5]; [21],460 ng·h/mL
same,AUC(0-t),[5]; [21],428 ng·h/mL
same,Cmax,[5]; [21],65.9 ng/mL
same,Tmax,"[5]; po, 3 mg",0.55 h
same,Vd/F,"[5]; po, 3 mg",55 L
same,half-life,"[5]; po, 3 mg",9.29 h
"COCCCC/C(=N\OCCN)c1ccc(C(F)(F)F)cc1 [fluvoxamine, reference compound]",number of TEAEs reported,Safety assessment; [22],11 TEAEs
same,subjects reporting TEAEs,Safety assessment; [22],31.6%
"CCC(C)n1ncn(-c2ccc(N3CCN(c4ccc(OCC5COC(Cn6cncn6)(c6ccc(Cl)cc6Cl)O5)cc4)CC3)cc2)c1=O (centres unmarked) [itraconazole, reference compound]",subjects reporting TEAEs,"Safety assessment; Part 2, after itraconazole alone",No subjects reported TEAEs
Nc1cccc2c1C(=O)N(C1CCC(=O)NC1=O)C2=O (centres unmarked) [pomalidomide],"AUC, % of that when administered alone",[6]; [23],79.7%
same,"Cmax, % of that when administered alone",[6]; [23],75.0%
same,"AUC, % of that when administered alone",[6]; [24],118.8%
same,"Cmax, % of that when administered alone",[6]; [24],107.3%
same,"AUC, % of that when administered alone",[7],225.1%
same,"Cmax, % of that when administered alone",[7],123.7%
same,metabolism and elimination,[8],"primarily metabolized by CYP1A2 and CYP3A, with a low fraction excreted in urine as unchanged drug"
"CO[C@H]1/C=C/O[C@@]2(C)Oc3c(C)c(O)c4c(O)c(c(/C=N/N5CCN(C)CC5)c(O)c4c3C2=O)NC(=O)/C(C)=C\C=C\[C@H](C)[C@H](O)[C@@H](C)[C@@H](O)[C@@H](C)[C@H](OC(C)=O)[C@@H]1C [rifampin, reference compound]",number of TEAEs reported,Safety assessment; [25],5 TEAEs
same,subjects reporting TEAEs,Safety assessment; [25],22.2%
same,increase in conversion of caffeine to paraxanthine mediated by CYP1A2,CYP1A2,15%
